Measured values from different studies.
Each line is one published result; the experiments were not run side by side.
Read-out: binding
CREBBP bromodomain: CREB-binding protein, bromodomain (CREBBP, Homo sapiens, UniProt Q92793)
PIK3CG: Phosphatidylinositol 4,5-bisphosphate 3-kinase catalytic subunit gamma isoform (PIK3CG, Homo sapiens, UniProt P48736)
tspO A138F: tspO (Cereibacter sphaeroides, UniProt Q9RFC8, A138F)

OC[C@H]1OC(O)[C@H](O)[C@@H](O)[C@@H]1O (some centres unmarked) — Kd (Nucleolar RNA helicase 2 (Homo sapiens, UniProt Q9NR30); MST): 3260 nM
Cn1cc(C(=O)Nc2cccc(C(=O)O)c2)ccc1=O — Kd (CREBBP bromodomain; competition with immobilised ligand): 4100 nM
CC1=C(/C=C/C(C)=C/C=C/C(C)=C/C=O)C(C)(C)CCC1 — Kd (Cellular retinoic acid-binding protein 2 (CRABP2, Homo sapiens, UniProt P29373, L122E/R133K); fluorescence): 104 nM
C=CC(=O)N1CCC(C(=O)NCC(=O)N2CCN(c3nc(-c4cnc(N)nc4C(F)F)nc(N4CCOCC4)n3)CC2)CC1 — Kd (PIK3CG; competition with immobilised ligand): 1.6 nM
C=CC1=C(C)c2cc3[nH]c(cc4nc(cc5[nH]c(cc1n2)c(C)c5CCC(=O)O)C(CCC(=O)O)=C4C)c(C)c3C=C — Kd (tspO A138F; fluorescence): 700 nM
Cc1cc(/N=N/c2ccc(S(=O)(=O)O)cc2)ccc1O — Kd (CREBBP bromodomain; fluorescence): 76000 nM
Cc1cc2nc3c(=O)[nH]c(=O)nc-3n(C[C@H](O)[C@H](O)[C@H](O)CO)c2cc1C — Kd (Riboflavin-binding protein (Gallus gallus, UniProt P02752); ITC): 127 nM
C=CC1=C(C)C2=Cc3c(C=C)c(C)c4[n]3[Fe]([Cl])[n]3c(c(C)c(CCC(=O)O)c3=CC3=NC(=C4)C(C)=C3CCC(=O)O)=CC1=N2 — Kd (tspO A138F; fluorescence): 700 nM
Nc1nc2c(ncn2[C@@H]2O[C@H](COP(=O)(O)OP(=O)(O)O)[C@@H](OP(=O)(O)OP(=O)(O)O)[C@H]2O)c(=O)[nH]1 — Kd (gpmA (Escherichia coli, UniProt P62707); ITC): 52000 nM
CCC(=O)N1CCC(C(=O)NCC(=O)N2CCN(c3nc(-c4cnc(N)nc4C(F)F)nc(N4CCOCC4)n3)CC2)CC1 — Kd (PIK3CG; competition with immobilised ligand): 1.3 nM
CCOc1cc(-c2nncn2C)ccc1Nc1ncc2cc(C)nc(NCC(C)(C)C)c2n1 — Kd (Mitogen-activated protein kinase kinase kinase 15 (MAP3K15, Homo sapiens, UniProt Q6ZN16); competition with immobilised ligand): > 10000 nM
